Test results as given in the EternaBench riboswitch data.

System: MS2 coat protein
Experiment: apparent Kd, MS2 coat protein; higher = weaker binding; RNA-MaP array; FMN 200 µM where present
In short: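 SNAP-549-labelled MS2 coat protein, doubled from 0.7 or 1.5 nM to 3 µM, was titrated over designs transcribed by stalled E. coli RNA polymerase on Illumina sequencing-chip clusters. Titrations were run without and then with constant ligand in 100 mM Tris-HCl pH 7.5, 80 mM KCl, 4 mM MgCl2, BSA, DTT, yeast tRNA and Tween-20. The apparent Kd is the median of filtered per-cluster fits to green signal normalised to red-channel RNA signal and control-cluster median Fmax.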

[1] = designed as: ON switch for flavin mononucleotide, no ligand
[2] = ligand present: flavin mononucleotide, designed as: ON switch for flavin mononucleotide
[3] = designed as: OFF switch for flavin mononucleotide, no ligand
[4] = ligand present: flavin mononucleotide, designed as: OFF switch for flavin mononucleotide

Sequence | apparent Kd [1] [nM] | apparent Kd [2] [nM] | apparent Kd [3] [nM] | apparent Kd [4] [nM]
GUGGUCAGACAUGAGGAUCACCCAUGUGGAAUAAAUAAGGAGAAGGAUAUCUAAUAUAGGAUAUAAGAGAAGGUUUGGUUGGUG | 74 | 68 | – | –
GGGUACAUCGGAGGAUAUCAUGUAAAUACAUGAGGAUCACCCAUGUCGAUGGAGACAUCAGAGAUUGAGAAGGCCGAUGUACCG | 14.9 | 6.15 | – | –
CAGGAUAGAGGAUAUGCAUAGAUACAGAUUCAUGUAAUCCUACAUGAGGAUCACCCAUGUAGAAGGCUAUCCUG | – | – | 15.1 | 35
GGAGCCGGCACGGAGGAUAUUCAUAUUAAAACAUGAGGAUCACCCAUGUAGGCCAGAAGGCCUUGGGAGAAGGCCGAUCGGCUCG | 450 | 29.7 | – | –
CUUUAGUGAGGAUAUCGGUAGUAAUACAAUAGUAUUACUACUGAGAAGGCACAUGAGGAUCACCCAUGUUCCUC | – | – | 29.9 | 233
UUAAUUAUACAAGGAUAUCUAUUGUAGUUUCGACUAACAUGAGGAUCACCCAUGUAAAUAUGUUAAGAGAAGGUGUAUUUUAAA | 45.5 | 30.3 | – | –
CUUUUGUGAGGAUAUCAGUAGUAAAAAAAUAAAAUUAUUACUGAGAAGGCACAUGAGGAUCACCCAUGUUCCUC | – | – | 34 | 196
AUGAUACAUGAGGAUCACCCAUGUCACCUCACACGAGGAUAUCUGAAUCGAUUAGAUUACGGAGAAGGCGUGGAAA | 66.8 | 20.8 | – | –
ACCAUAAACAUAGGAUAUAGAAUAAGAACUACUUACAUGAGGAUCACCCAUGUUAUAUUUGGGUACUAGAAGGAUGAGUGUUAA | 387 | 259 | – | –
UUGAGGUGCAAGAAGGAUCACAUGAGGAUCACCCAUGUCAUGUGAAGUCUCGAGAUUUUAUAUGGAUAGGAUAUUGCACCGAAC | 263 | 41.2 | – | –
CGAAACUACGAGAAGGACAUGUGGUCCUUCAGUUACAUGAGGAUCACCCAUGUAGGAUAUCGUAGUUUCAGGAUCGUGAGAUCG | – | – | 45 | 19.4
CAACCAGUGAAGGAUAUCAUCGAGGCUCGGCAUUGAGAAGGUUACACAUGAGGAUCACCCAUGUGGUUUCGUUC | – | – | 14.5 | 14.7
UUGGACGUCGUAGGAUAUGUCGGAUAUUCCUACAUGAGGAUCACCCAUGUUGACAUGGAAGAAGGACAGAAGGACGAUGUCCAU | 4.52 | 3.87 | – | –
GUAGCAUUCUGAGGAUAUUCAUACCGGUAACGGACAUGAGGAUCACCCAUGUGGCGAAAGCCUUGGGAGAAGGCAGUAUGCUAC | 171 | 10 | – | –
AUUAAACAUGAGGAUCACCCAUGUCAACAAAGUCGAGGAUAUGGGCAUAUUAUCUUAUAACCAGAAGGCGAAUAAU | 222 | 37 | – | –
UGAUAGGACAGAGGAUAUGCCGAUAGGAUCUACUAUCGAAGAAUCCUCACAUGAGGAUCACCCAUGUAGAAGGCUGUCCUAUCU | – | – | 23 | 140
UGUAACUAGUAAGGAUAUACUAUUGAUUUAAUAGUAGAAGGUACAGUCUUUUGUAUAUCAUGUUUACAUGAGGAUCACCCAUGU | 10.4 | 7.77 | – | –
UGUCGGAGCAGAGGAUAUUACAUGAGGAUCACCCAUGUAUGAACCAAUAGCUGGAAACAGCAAUGUAAGAAGGCUGCUCCAACA | – | – | 12.3 | 149
GCACGGUAUGUAGGAUAUGCAUAGCAUUGCUAUGCAGAAGGACAUGAGGAUCACCCAUGUAUGUAUUCCAUACUAAUCCCGUGA | – | – | 5.72 | 5.98
AGGUAAGAGUUAAUUGUGACGGUGAGAAGGCAAUAGUUUGUGACCGACAUGAGGAUCACCCAUGUUGAGGAUAUCACCACCUAC | – | – | 9.59 | 40.1
UCAUGUUAAGGAUAUACAUGAGGAUCACCCAUGUUUGUUCAAAAUCUUAGAUCCCAAUGUAGAAGGUGGCUGUA | – | – | 75.8 | 75.4
UAAUUAAGUGUGAGGAUAUGCUGGUCCUUGGAUCAGCAGAAGGCACAUGAGGAUCACCCAUGUAAUUUAUUUAU | – | – | 85.1 | 328
UUAUGUUAUGUAGGAUAUCACUUUAAUUGAUUAAUAUAUGAAUAUAGAAUUUGAGAAGGACAUUUACAUGAGGAUCACCCAUGU | – | – | 12.3 | 8.5
CCGUUACAUGAGGAUCACCCAUGUGAGGAUAUCGAUGUGACUGGCAGCGUGCGGGACUCGAGAAGGCACUUGGC | – | – | 74.6 | 58.5
GCAUGACAAAGUCAUGCAUAACGAACAUGAGGAUCACCCAUGUAGGAUAUGCUACUCAAAGAGUAGCAGAAGGACAUGUGCCUU | – | – | 34.2 | 263
AGCUACGUUUCGUAGCAGUGUCAUCGAGAAGGCCCUGACAUGAGGAUCACCCAUGUUGUUACAUGGGAGGAUAUCGAUGAUACG | 12.2 | 4.68 | – | –
AGGUAACAUGAGGAUCACCCAUGUCAGGAUAUCAUGAAGAGUAGAUUAGAGGAGAGGUUGAGAAGGGACUAUAU | – | – | 59.9 | 35.3
GGGUACAUGGGAGGAUAUGGGACAUGAGGAUCACCCAUGUGAAAAUUAAAUAUGCCGAGAGGCAACUAGAAGGCCCAUGUACCG | 31.1 | 15.3 | – | –

Sequence | apparent Kd [1] [nM] | apparent Kd [2] [nM] | apparent Kd [3] [nM] | apparent Kd [4] [nM]
AGUACCAUGUAGAAGGGAUAUCUGAUUCAGAUAUCAGGAUAUACAUGAGGAUCACCCAUGUAAAUGUACUGCACGAAAGUGCAA | – | – | 18 | 37.9
AAGAACAACCAGAAGGCAAGGCAAACAUGAGGAUCACCCAUGUAAUAUUUGAGGAUAUGGGUUCGACGUGGUCUAAAGUCAGGU | 120 | 14.1 | – | –
ACUUCACAUGAGGAUCACCCAUGUCAGGCCGGACUAGGAUAUUAUCAUGCAGCGUGACAGUGAGAAGGAGUUGGAU | 162 | 188 | – | –
UCCUGACCGAGAGAUAGGAGUAGUAGAAGGCGACCGGUGCCAGAUGACAUGAGGAUCACCCAUGUCGAGGAUAUACUACAGAAU | – | – | 6.99 | 9.63
AAAGACAGAGGAUAUACAUGAGGAUCACCCAUGUGGCGAAAAAAAAUCCAUUUGGCAUGUAGAAGGCUGUAUGA | – | – | 144 | 128
UUCCUCGUUGUGAGGAUAUCGUAUUCUUUUUGUUACGAGAAGGCACAUGAGGAUCACCCAUGUUUCUUGAUGUU | – | – | 19.5 | 68.8
CGUGCGUCGACAGGAUAUACAGAUUGGCUCCGGUACAUGAGGAUCACCCAUGUAGAAGGGUCACGCGCGGAUAGAACAUUCUAA | – | – | 9.09 | 40.3
GCAGGGUAUGAGAAGGCAUAAUUUAUCUAACCACAUGAUUACAUGAGGAUCACCCAUGUUUCCAAUGAGGAUAUCAUACCGUGC | – | – | 8.05 | 7.54
UUGGACGUCGUAGGAUAUGUAGGAUAUUCCUACAUGAGGAUCACCCAUGUUGACACGGAAGAAGGACAGAAGGACGAUGUCCAU | 11.6 | 4.23 | – | –
GGGAAGUUAGGAUAUGCUGCUCGUCACUUGCGUGAUGAGUAGCAGAAGGGACAUGAGGAUCACCCAUGUAAAAA | – | – | 51.1 | 26.8
UAAUAAUUAUGAGGAUAUAUACAACAUGAGGAUCACCCAUGUACCCAUGUAGUAGAAGGCAUAUUUUUAGUUAAUAACAUAACU | 75.2 | 31.1 | – | –
GUUUUGGGAGGAUAUAUGUGGAUUAUUUUCGUAUGUUGUUUACAUGAGGAUCACCCAUGUAGAAGGUCUAGAGC | – | – | 68.3 | 198
UAAUAUUUAUAAUAUUAUUACAUUAGAAGGCAAGACAUGUGGAUACAUGAGGAUCACCCAUGUAUUGAGGAUAUAGACAUAUAU | – | – | 14.6 | 21.7
CCACGUCACAUGAACAUGAGGAUCACCCAUGUAAAUUCUCAUGAGGAUAUGGAUCCUAAUUGGAUCCAGAAGGCAUGGACGUGG | 842 | 348 | – | –
UCAUUUCUGUAAGGAUAUUAAUUCAUGACGAUACAUGAGGAUCACCCAUGUUAAGAAGGUACAAAUACAAAUAAUGCAUUGUUC | – | – | 11.8 | 10.6
UGUCGGAGCAGAGGAUAUUACAUGAGGAUCACCCAUGUAUGAACCAAUAGCUGGAAACAGCAAUAUAAGAAGGCUGCUCCGACA | – | – | 5.59 | 5.48
GGCGGCAAUGAGAAGGGUCACAUGAGGAUCACCCAUGUGCUCUUCGCCGUGACAGGAUAUCAUCGCCGUCAGGUUAGAUUUUUG | – | – | 7.26 | 26.1
CUUAUAAUUGAAGGAUAUCUAUAUCCAACAUGAGGAUCACCCAUGUUGAGGAUCACCCAUGUAAAGGAGAAGGUUAAUUAUAAG | 104 | 22.7 | – | –
CAGUACUGAGGAUAUACAUGAGGAUCACCCAUGUGUUCGAUACUAGUGAGGUCGAUUAGUAGAAGGCAGUACUG | – | – | 21.3 | 248
AGCUGACGAGGAUAUACAUGAGGAUCACCCAUGUUGGUUCAGCGACUUCGGUCGCAAUGUAGAAGGCGUCAGCU | – | – | 450 | 327
AAUAUGAGCUGGUCUAAACUCAAAACAUGAGGAUCACCCAUGUAGGAUAUCAGCACGAUAAGUGCUGAGAAGGACAUCCAGCUC | – | – | 16.7 | 20.5
ACUAUACGAGGAUAUGCUGUCAAUACUAAGGAAUUAGUAUGACAUGAGGAUCACCCAUGUAGAAGGCGUAUACU | – | – | 27.8 | 14.7
UCAUUUAUUACAGGAUAUGUUAGUAUUCAGUUGUUUGGUUAUUACUUAUUUACAGAAGGGUAGAACAUGAGGAUCACCCAUGUA | 407 | 329 | – | –
AGGUGAGCUCGAUGGCGACAUGAGGAUCACCCAUGUACGAUCAGAAGGGCUCGGGCAAGAAGUGGGCAGGAUAUGGUCGGUGCC | – | – | 3.88 | 4.51
AAGCUGGUAGGAUAUACUAGGGCGAUUAAUACGCCGAUAGUACAUGAGGAUCACCCAUGUAGAAGGGCCAGAAA | – | – | 27.5 | 22.1
AAUUCACAUGAGGAUCACCCAUGUCAGGAUAUGGUUACGCGGGUUUCGGUGCGUGUGGCCAGAAGGGACAGCUA | – | – | 65 | 80.5
AUUAUUAAGUUAGGAUAUAGUAAAAUGAUUUAGUUAGAAGGAGCUCACAUGAGGAUCACCCAUGUAAGAGGAUCACCCAUGUAU | – | – | 23.8 | 15.6
